Published values collected from several papers.
Target: Mitogen-activated protein kinase 7 (MAPK7, Homo sapiens, UniProt Q13164)

| Structure (SMILES) | test | setting | measurement | value |
| --- | --- | --- | --- | --- |
| Cc1nc(N2CC[C@@H](O)C2)ncc1-c1cc(C(F)(F)F)cc2[nH]ncc12 | binding, competition with immobilised ligand | 1 µM | remaining binding | 83% |
| CC(C)(O)[C@H]1CC[C@H](Nc2ccc3ncc(-c4cccc(C(F)(F)F)c4)n3n2)CC1 | enzyme activity, inhibitor | 1 µM | remaining activity | 98.9% |
| FC(F)(F)Oc1cccc(-c2cnc3ccc(-c4ccncc4)nn23)c1 | enzyme activity, inhibitor, radiometric | 5 µM | activity vs control | 56% |
| c1ccc(CNc2nc(N3CCOc4ccccc43)nc3c2CCCC3)cc1 | target engagement in cells, inhibitor, chemoproteomics | 20 mM | inhibition | -6.4% |
| O=C(Nc1ccc(Oc2ccc(F)cc2)cc1)N1CCc2ncccc2[C@H]1c1ccc(F)cc1 | cell-free assay, competition with immobilised ligand | 1 µM | remaining binding | 96% |
| Cc1ccc(C(=O)Nc2ccc(CN3CCN(C)CC3)c(C(F)(F)F)c2)cc1C#Cc1cnc2cccnn12 | enzyme activity, inhibitor | 23.5 nM | remaining activity | 98% |
| CSc1cccnc1N1CCN(Cc2nc3ccccc3[nH]2)CC1 | cell-free assay, competition with immobilised ligand | 1 µM | remaining binding | 100% |
| CC/C(=N\NC(=O)NCc1cccc(O)c1)c1ccc(O)c(C)c1O | enzyme activity, inhibitor | 0.1 µM | inhibition | -1.7% |
| CC(C)(C)c1nc2c(s1)c1nc(N)ncc1c1ccc(NS(=O)(=O)c3c(F)cccc3F)c(F)c12 | enzyme activity, inhibitor, radiometric | 1 µM | remaining activity | 80% |
| COc1cc(Nc2cnc(C#N)c(O[C@H](C)CN(C)C)n2)ncc1-c1cnn(C)c1 | enzyme activity, inhibitor, radiometric | 10 µM | remaining activity | 85% |
| CCCCNc1ncc2c(-c3ccc(F)cc3)nn(C[C@H]3CC[C@H](N)CC3)c2n1 | target engagement in cells, inhibitor, chemoproteomics | 20 mM | inhibition | 11% |
| O=C(Nc1cnn(-c2csc(C(=O)NC3COC3)c2)c1)Nc1c(F)cccc1Cl | enzyme activity, inhibitor | 5 µM | remaining activity | 75.9% |
